Experimental data from ChEMBL document CHEMBL4351006, “A new exploration towards aminothiazolquinolone oximes as potentially multi-targeting antibacterial agents: Design, synthesis and evaluation acting on microbes, DNA, HSA and topoisomerase IV” (Eur J Med Chem, 2019).
Values after ≈ are worked out from the molar mass of the structure shown. Active and inactive are the calls of the source. The calls are words filed in the database; no cut-off is given here.

How the values were obtained:
[1] = system: Staphylococcus aureus; assay: Antibacterial activity against methicillin resistant Staphylococcus aureus N315 assessed as reduction in bacterial cell viability incubated for 24 hrs by two fold serial dilution method; assay type: functional; conditions: N315, 24 h
In short: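 MIC by two-fold serial dilution following CLSI, with chloromycin and norfloxacin as reference drugs.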

[2] = system: Staphylococcus aureus; assay: Induction of membrane permeabilization in methicillin resistant Staphylococcus aureus assessed as increase in fluorescence intensity at 12 times of MIC incubated for 2 hr by propidium iodide staining based fluorescence microscopy; assay type: functional, organism-based
In short: (§1)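 MRSA cells were treated with the compound and stained with propidium iodide, which enters cells with damaged membranes and fluoresces on binding DNA. Fluorescence intensity was followed over time against untreated bacteria.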

[3] = system: Candida tropicalis; assay: Synergistic antifungal activity against Candida tropicalis assessed as FICI in presence of fluconazole incubated for 24 hrs by two fold serial dilution method
[4] = target: T1, Albumin (Homo sapiens, UniProt P02768); assay: Binding affinity to HSA assessed as Stern-Volmer quenching constant at 298 K by fluorescence spectroscopy; assay type: ADME; conditions: isolated protein
[5] = system: Staphylococcus aureus; assay: Antibacterial activity against Staphylococcus aureus ATCC 29213 assessed as reduction in bacterial cell viability incubated for 24 hrs by two fold serial dilution method; assay type: functional; conditions: ATCC 29213, 24 h
In short: (§2)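 Broth two-fold serial dilution run to CLSI guidelines. Chloromycin, norfloxacin and fluconazole served as reference drugs.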

[6] = system: Staphylococcus aureus; assay: Potency index, ratio of MIC of norfloxacin to MIC of compound for antibacterial activity against methicillin resistant Staphylococcus aureus N315 assessed as reduction in bacterial cell viability incubated for 24 hrs by two fold serial dilution method; assay type: functional
[7] = system: Staphylococcus aureus; assay: Potency index, ratio of MIC of chloromycin to MIC of compound for antibacterial activity against methicillin resistant Staphylococcus aureus N315 assessed as reduction in bacterial cell viability incubated for 24 hrs by two fold serial dilution method; assay type: functional
[8] = system: Candida albicans; assay: Antifungal activity against Candida albicans assessed as reduction in fungal cell viability in presence of fluconazole incubated for 24 hrs by two fold serial dilution method
[9] = target: T1, Albumin; assay: Binding affinity to HSA assessed as change in gibbs free energy at 310 K by Van't Hoff plot analysis; assay type: ADME; conditions: isolated protein
[10] = system: Staphylococcus aureus; assay: Antibacterial activity against Staphylococcus aureus ATCC 25923 assessed as reduction in bacterial cell viability incubated for 24 hrs by two fold serial dilution method; assay type: functional; conditions: ATCC 25923, 24 h; in short: as §2
[11] = system: Candida tropicalis; assay: Antifungal activity against Candida tropicalis assessed as reduction in fungal cell viability in presence of fluconazole incubated for 24 hrs by two fold serial dilution method
[12] = system: Staphylococcus aureus; assay: Antibacterial activity against Staphylococcus aureus assessed as reduction in bacterial cell viability incubated for 24 hrs by two fold serial dilution method; assay type: functional; in short: as §2
[13] = target: T1, Albumin; assay: Binding affinity to HSA assessed as binding constant at 286 K by fluorescence spectroscopy based Scatchard method; assay type: ADME; conditions: isolated protein
[14] = system: Calf thymus DNA; assay: Competitive binding affinity to calf thymus DNA assessed as inhibition of binding of neutral red by UV-visible spectrophotometric method; assay type: nucleic-acid assay; conditions: Bos taurus
[15] = target: T1, Albumin; assay: Binding affinity to HSA assessed as quenching constant at 286 K by fluorescence spectroscopy; assay type: ADME; conditions: isolated protein
[16] = system: Candida parapsilosis; assay: Antifungal activity against Candida parapsilosis ATCC 22019 assessed as reduction in fungal cell viability incubated for 24 hrs by two fold serial dilution method; conditions: Lodderomyces parapsilosis, ATCC 22019, 24 h
[17] = system: Acinetobacter baumannii; assay: Antibacterial activity against Acinetobacter baumannii assessed as reduction in bacterial cell viability incubated for 24 hrs by two fold serial dilution method; assay type: functional; in short: as §2
[18] = target: T1, Albumin; assay: Binding affinity to HSA assessed as change in gibbs free energy at 286 K by Van't Hoff plot analysis; assay type: ADME; conditions: isolated protein
[19] = system: Pseudomonas aeruginosa; assay: Antibacterial activity against Pseudomonas aeruginosa assessed as reduction in bacterial cell viability incubated for 24 hrs by two fold serial dilution method; assay type: functional; in short: as §2
[20] = Cytotoxicity against human BEAS2B cells assessed as cell viability upto 139.52 uM incubated for 24 hrs by MTT assay relative to control; assay type: cell-based; conditions: BEAS-2B cells, read-out: Activity
In short: (§3)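 MTT viability assay in A549 and BEAS-2B cells, with doxorubicin at 0.50 μM as positive control. Viability is plotted with standard deviation from three independent experiments.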

[21] = system: Candida albicans; assay: Antifungal activity against Candida albicans ATCC 90023 assessed as reduction in fungal cell viability incubated for 24 hrs by two fold serial dilution method; assay type: functional; conditions: ATCC 90023, 24 h; in short: as §2
[22] = system: Klebsiella pneumoniae; assay: Synergistic antibacterial activity against Klebsiella pneumoniae assessed as FICI in presence of cefixime incubated for 24 hrs by two fold serial dilution method; assay type: functional
[23] = system: Calf thymus DNA; assay: Binding affinity to calf thymus DNA by UV-visible spectrophotometric method; assay type: nucleic-acid assay; conditions: Bos taurus
[24] = target: T1, Albumin; assay: Binding affinity to HSA assessed as change in enthalpy at 298 K by Van't Hoff plot analysis; assay type: ADME; conditions: isolated protein
[25] = system: Staphylococcus aureus; assay: Antibacterial activity against Staphylococcus aureus assessed as reduction in bacterial cell viability in presence of cefixime incubated for 24 hrs by two fold serial dilution method; assay type: functional
[26] = target: T1, Albumin; assay: Binding affinity to HSA assessed as change in gibbs free energy at 298 K by Van't Hoff plot analysis; assay type: ADME; conditions: isolated protein
[27] = target: T1, Albumin; assay: Binding affinity to HSA assessed as change in entropy at 298 K by Van't Hoff plot analysis; assay type: ADME; conditions: isolated protein
[28] = system: Staphylococcus aureus; assay: Antibacterial activity against methicillin resistant Staphylococcus aureus assessed as change in drug resistance after 16 serial passages in presence of cefixime at 0.5 times of MIC incubated for 12 hrs by serial dilution method; assay type: functional, organism-based
[29] = system: Staphylococcus aureus; assay: Synergistic antibacterial activity against Staphylococcus aureus assessed as FICI in presence of cefixime incubated for 24 hrs by two fold serial dilution method; assay type: functional
[30] = system: Enterococcus faecalis; assay: Antibacterial activity against Enterococcus faecalis assessed as reduction in bacterial cell viability incubated for 24 hrs by two fold serial dilution method; assay type: functional; in short: as §2
[31] = system: Staphylococcus aureus; assay: Induction of membrane permeabilization in methicillin resistant Staphylococcus aureus assessed as increase in fluorescence intensity steady state at 12 times of MIC after 100 mins by propidium iodide staining based fluorescence microscopy; assay type: functional, organism-based; in short: as §1
[32] = system: Klebsiella pneumoniae; assay: Antibacterial activity against Klebsiella pneumoniae assessed as reduction in bacterial cell viability in presence of cefixime incubated for 24 hrs by two fold serial dilution method; assay type: functional
[33] = target: T1, Albumin; assay: Binding affinity to HSA assessed as quenching constant at 298 K by fluorescence spectroscopy; assay type: ADME; conditions: isolated protein
[34] = system: Staphylococcus aureus; assay: Antibacterial activity against methicillin resistant Staphylococcus aureus N315 assessed as reduction in bacterial cell viability in presence of cefixime incubated for 24 hrs by two fold serial dilution method; assay type: functional; conditions: N315, 24 h
[35] = system: Pseudomonas aeruginosa; assay: Antibacterial activity against Pseudomonas aeruginosa ATCC 27853 assessed as reduction in bacterial cell viability incubated for 24 hrs by two fold serial dilution method; assay type: functional; conditions: ATCC 27853, 24 h; in short: as §2
[36] = system: Candida tropicalis; assay: Antifungal activity against Candida tropicalis assessed as reduction in fungal cell viability incubated for 24 hrs by two fold serial dilution method; assay type: functional; in short: as §2
[37] = target: T1, Albumin; assay: Binding affinity to HSA assessed as Stern-Volmer quenching constant at 310 K by fluorescence spectroscopy; assay type: ADME; conditions: isolated protein
[38] = system: Escherichia coli; assay: Antibacterial activity against Escherichia coli ATCC 25922 assessed as reduction in bacterial cell viability incubated for 24 hrs by two fold serial dilution method; assay type: functional; conditions: ATCC 25922, 24 h; in short: as §2
[39] = system: Aspergillus fumigatus; assay: Antifungal activity against Aspergillus fumigatus assessed as reduction in fungal cell viability incubated for 24 hrs by two fold serial dilution method; assay type: functional; in short: as §2
[40] = system: Staphylococcus aureus; assay: Antibacterial activity against methicillin resistant Staphylococcus aureus assessed as fold change after 16 serial passages at 0.5 times of MIC incubated for 12 hrs by sequential passaging method; assay type: functional
[41] = target: T1, Albumin; assay: Binding affinity to HSA assessed as Stern-Volmer quenching constant at 286 K by fluorescence spectroscopy; assay type: ADME; conditions: isolated protein
[42] = system: Candida albicans; assay: Synergistic antifungal activity against Candida albicans assessed as FICI in presence of fluconazole incubated for 24 hrs by two fold serial dilution method
[43] = Cytotoxicity against human A549 cells assessed as cell viability upto 139.52 uM incubated for 24 hrs by MTT assay relative to control; assay type: cell-based; conditions: read-out: Activity; in short: as §3
[44] = target: T1, Albumin; assay: Binding affinity to HSA assessed as binding constant at 310 K by fluorescence spectroscopy based Scatchard method; assay type: ADME; conditions: isolated protein
[45] = system: Candida albicans; assay: Antifungal activity against Candida albicans assessed as reduction in fungal cell viability incubated for 24 hrs by two fold serial dilution method; assay type: functional; in short: as §2
[46] = system: Escherichia coli; assay: Antibacterial activity against Escherichia coli assessed as reduction in bacterial cell viability incubated for 24 hrs by two fold serial dilution method; assay type: functional; in short: as §2
[47] = target: T1, Albumin; assay: Binding affinity to HSA assessed as binding constant at 298 K by fluorescence spectroscopy based Scatchard method; assay type: ADME; conditions: isolated protein
[48] = system: Klebsiella pneumoniae; assay: Antibacterial activity against Klebsiella pneumoniae assessed as reduction in bacterial cell viability incubated for 24 hrs by two fold serial dilution method; assay type: functional; in short: as §2
[49] = target: T1, Albumin; assay: Binding affinity to HSA assessed as quenching constant at 310 K by fluorescence spectroscopy; assay type: ADME; conditions: isolated protein

T1 sequence (P02768 whole entry): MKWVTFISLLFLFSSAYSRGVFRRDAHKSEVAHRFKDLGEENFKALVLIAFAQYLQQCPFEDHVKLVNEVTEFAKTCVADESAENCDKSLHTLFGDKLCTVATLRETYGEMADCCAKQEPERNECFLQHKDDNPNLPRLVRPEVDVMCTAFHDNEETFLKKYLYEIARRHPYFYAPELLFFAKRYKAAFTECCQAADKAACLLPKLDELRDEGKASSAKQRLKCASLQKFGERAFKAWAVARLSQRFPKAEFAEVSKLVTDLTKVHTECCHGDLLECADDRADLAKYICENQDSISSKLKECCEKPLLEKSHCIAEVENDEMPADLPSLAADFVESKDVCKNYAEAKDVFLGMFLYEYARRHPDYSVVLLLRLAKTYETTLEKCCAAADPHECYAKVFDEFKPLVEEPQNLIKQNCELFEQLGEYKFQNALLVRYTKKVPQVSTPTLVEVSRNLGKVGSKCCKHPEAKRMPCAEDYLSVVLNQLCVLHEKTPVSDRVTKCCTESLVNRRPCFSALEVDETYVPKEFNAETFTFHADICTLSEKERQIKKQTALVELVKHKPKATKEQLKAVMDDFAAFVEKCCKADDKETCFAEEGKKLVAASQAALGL

For CCn1cc(-c2csc(N)n2)c(=O)c2cc(F)c(N3CCN(C/C(C)=N/OC)CC3)cc21, the MIC [1] was 9 µM (≈ 4.13 µg/mL), the Activity [2] was “Active” and the “fractional inhibitory concentration index (FICI)” value [3] was 1.25. The KSV [4] was 1.79 ×10⁵ L/mol, the MIC [5] was 140 µM (≈ 64.2 µg/mL) and the Ratio [6] was 2. The Ratio [7] was 5, the MIC [8] was 2.18 µM and the deltaG [9] was -6.4725 kcal/mol. It also gave an MIC [10] of 17 µM (≈ 7.8 µg/mL), an MIC [11] of 17.4 µM and an MIC [12] of 35 µM (≈ 16 µg/mL). The Kb [13] was 1.81 ×10⁵ L/mol, the Activity [14] was “Active” and the Kq [15] was 2.95 ×10¹³ L/mol/s. For the same molecule, the MIC [16] was 70 µM (≈ 32.1 µg/mL), the MIC [17] was 279 µM (≈ 128 µg/mL) and the deltaG [18] was -6.5084 kcal/mol. For the same molecule, the MIC [19] was 70 µM (≈ 32.1 µg/mL), the viability at 24 h [20] was > 75% and the MIC [21] was 17 µM (≈ 7.8 µg/mL). For the same molecule, the “fractional inhibitory concentration index (FICI)” value [22] was 0.625, the K [23] was 2.51 ×10⁴ L/mol and the deltaH [24] was -6.9355 kcal/mol. It also gave an MIC [25] of 8.72 µM, a deltaG [26] of -6.4904 kcal/mol and a deltaS [27] of -6.247 J/mol.K. For the same molecule, the Activity [28] was “inactive”, the “fractional inhibitory concentration index (FICI)” value [29] was 0.5 and the MIC [30] was 70 µM (≈ 32.1 µg/mL). The Activity [31] was “Active”, the MIC [32] was 8.72 µM and the Kq [33] was 2.8 ×10¹³ L/mol/s. The MIC [34] was 4.36 µM, the MIC [35] was 35 µM (≈ 16 µg/mL) and the MIC [36] was 70 µM (≈ 32.1 µg/mL). The KSV [37] was 1.57 ×10⁵ L/mol, the MIC [38] was 35 µM (≈ 16 µg/mL) and the MIC [39] was 35 µM (≈ 16 µg/mL). For the same molecule, the “fold change (FC)” value [40] was “inactive”, the KSV [41] was 1.89 ×10⁵ L/mol and the “fractional inhibitory concentration index (FICI)” value [42] was 0.281. The viability at 24 h [43] was > 75%, the Kb [44] was 1.44 ×10⁵ L/mol and the MIC [45] was 70 µM (≈ 32.1 µg/mL). It also gave an MIC [46] of 70 µM (≈ 32.1 µg/mL), a Kb [47] of 1.63 ×10⁵ L/mol and an MIC [48] of 70 µM (≈ 32.1 µg/mL). The Kq [49] was 2.45 ×10¹³ L/mol/s.
